Test [1] deals with Aspergillus niger. The experiment in a line: Antifungal activity against Aspergillus niger using 1 x 10^5 spore/100 uL after 72 hrs by microdilution method. It counts as functional.
Test [2] relates to Aspergillus flavus. The experiment in a line: Antifungal activity against Aspergillus flavus using 1 x 10^5 spore/100 uL after 72 hrs by microdilution method. It is filed as functional. Background: Broth dilution looks for growth in wells or tubes with falling amounts of substance.
For test [3], the system named is Aspergillus fumigatus. As to the kind of experiment: Antifungal activity against Aspergillus fumigatus using 1 x 10^5 spore/100 uL after 72 hrs by microdilution method. It counts as functional.
Test [4] deals with Trichoderma viride. As to the kind of experiment: Antifungal activity against Trichoderma viride using 1 x 10^5 spore/100 uL after 72 hrs by microdilution method. It counts as functional.
Test [5] in a line: Antifungal activity against Trichoderma reesei using 1 x 10^5 spore/100 uL after 72 hrs by microdilution method. It counts as functional. The essentials:
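Spores washed from malt agar cultures with sterile 0.85% saline plus 0.1% Tween 80, adjusted to about 1.0×10^5 per 100 µl well. Compounds from a 1 mg/ml DMSO stock were serially diluted in malt broth with inoculum in 96-well plates and incubated 72 h at 28 °C. MIC is the lowest concentration with no visible growth under a binocular microscope. DMSO served as negative control.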

Test [6] relates to Curvularia australiensis. The experiment in a line: Antifungal activity against Drechslera australiensis using 1 x 10^5 spore/100 uL after 72 hrs by microdilution method. It is filed as functional.
Test [7] concerns Aspergillus niger. As to the kind of experiment: Antifungal activity against Aspergillus niger using 1 x 10^5 spore/100 uL assessed as 99.5% fungal killing of original inoculum after 72 hrs by microdilution method. It is filed as functional.
Test [8] has as its system Aspergillus flavus. As to the kind of experiment: Antifungal activity against Aspergillus flavus using 1 x 10^5 spore/100 uL assessed as 99.5% fungal killing of original inoculum after 72 hrs by microdilution method. It counts as functional.
The subject of test [9] is Aspergillus fumigatus. As to the kind of experiment: Antifungal activity against Aspergillus fumigatus using 1 x 10^5 spore/100 uL assessed as 99.5% fungal killing of original inoculum after 72 hrs by microdilution method. It is filed as functional.
The test system of test [10] is Trichoderma viride. The experiment in a line: Antifungal activity against Trichoderma viride using 1 x 10^5 spore/100 uL assessed as 99.5% fungal killing of original inoculum after 72 hrs by microdilution method. It is filed as functional.
Test [11] in a line: Antifungal activity against Trichoderma reesei using 1 x 10^5 spore/100 uL assessed as 99.5% fungal killing of original inoculum after 72 hrs by microdilution method. It counts as functional.
Test [12] has as its system Curvularia australiensis. As to the kind of experiment: Antifungal activity against Drechslera australiensis using 1 x 10^5 spore/100 uL assessed as 99.5% fungal killing of original inoculum after 72 hrs by microdilution method. It is filed as functional.
For a further test, the system named is Bacillus cereus. The experiment in a line: Antibacterial activity against Bacillus cereus using 1 x 10^4 CFU/ml inoculum after 24 hrs by microdilution method. It counts as functional.
The subject of the next test is Bacillus subtilis. As to the kind of experiment: Antibacterial activity against Bacillus subtilis using 1 x 10^4 CFU/ml inoculum after 24 hrs by microdilution method. It is filed as functional.
In the next test the test system is Bacillus thuringiensis. As to the kind of experiment: Antibacterial activity against Bacillus thuringiensis using 1 x 10^4 CFU/ml inoculum after 24 hrs by microdilution method. It counts as functional.
Another test concerns Staphylococcus aureus. The experiment in a line: Antibacterial activity against Staphylococcus aureus using 1 x 10^4 CFU/ml inoculum after 24 hrs by microdilution method. It is filed as functional.
The subject of the next test is Escherichia coli. The experiment in a line: Antibacterial activity against Escherichia coli using 1 x 10^4 CFU/ml inoculum after 24 hrs by microdilution method. It is filed as functional.
Another test has as its system Pseudomonas aeruginosa. The experiment in a line: Antibacterial activity against Pseudomonas aeruginosa using 1 x 10^4 CFU/ml inoculum after 24 hrs by microdilution method. It counts as functional.
For the next test, the system named is Salmonella typhi. As to the kind of experiment: Antibacterial activity against Salmonella typhi using 1 x 10^4 CFU/ml inoculum after 24 hrs by microdilution method. It counts as functional, Salmonella enterica subsp. enterica serovar Typhi.

The structures appear in SMILES notation.

Regarding `C/C(=N\NC(=O)C1=C(O)c2ccccc2S(=O)(=O)N1)c1ccccc1O`, the MIC with Aspergillus niger [1] was >100 ×10⁻² umol; with Aspergillus flavus [2], >100 ×10⁻² umol; against Aspergillus fumigatus [3] it was >100 ×10⁻² umol; against Trichoderma viride [4], >100 ×10⁻² umol; in test [5], > 100 ×10⁻² µmol; against Curvularia australiensis [6] it was >100 ×10⁻² umol. Besides, the MIC was determined as 4.2 ×10⁻² umol against Bacillus cereus; 4.4 ×10⁻² umol in the test with Bacillus subtilis; 4.1 ×10⁻² umol in the test on Bacillus thuringiensis; 17.8 ×10⁻² umol against Staphylococcus aureus; 19.9 ×10⁻² umol in the test with Escherichia coli; 20.6 ×10⁻² umol against Pseudomonas aeruginosa. Moreover, the MIC with Salmonella typhi is 22.7 ×10⁻² umol. For the same compound, the MFC in the test on Aspergillus niger [7] was >200 ×10⁻² umol; with Aspergillus flavus [8], >200 ×10⁻² umol; with Aspergillus fumigatus [9], >200 ×10⁻² umol; in the test with Trichoderma viride [10], >200 ×10⁻² umol; in test [11], > 200 ×10⁻² µmol; with Curvularia australiensis [12], >200 ×10⁻² umol.

For the compound `C/C(=N\NC(=O)C1=C(O)c2ccccc2S(=O)(=O)N1C)c1ccc(I)cc1`, the MIC came to 91.4 ×10⁻² umol in the test with Aspergillus niger [1]; 89.8 ×10⁻² umol with Aspergillus flavus [2]; 81.9 ×10⁻² umol in the test on Aspergillus fumigatus [3]; 71.1 ×10⁻² umol against Trichoderma viride [4]; 70.1 ×10⁻² µmol in [5]; 74 ×10⁻² umol in the test on Curvularia australiensis [6]. Further, the MIC was 9 ×10⁻² umol in the test on Bacillus cereus; 9.3 ×10⁻² umol against Bacillus subtilis; 9.2 ×10⁻² umol against Bacillus thuringiensis; 28 ×10⁻² umol in the test with Staphylococcus aureus; 29.3 ×10⁻² umol against Escherichia coli; 30.5 ×10⁻² umol in the test with Pseudomonas aeruginosa. The compound also registered an MIC in the test with Salmonella typhi of 33.2 ×10⁻² umol. Moreover, the MFC with Aspergillus niger [7] came out at 198.4 ×10⁻² umol; with Aspergillus flavus [8], 190.7 ×10⁻² umol; in the test on Aspergillus fumigatus [9] it was 159.8 ×10⁻² umol; in the test with Trichoderma viride [10], 139.2 ×10⁻² umol; in test [11], 123 ×10⁻² µmol; in the test with Curvularia australiensis [12] it was 150.6 ×10⁻² umol.

As to `C/C(=N\NC(=O)C1=C(O)c2ccccc2S(=O)(=O)N1)c1ccc(N)cc1`, the MIC against Aspergillus niger [1] came out at 83.8 ×10⁻² umol; with Aspergillus flavus [2] it was 82.9 ×10⁻² umol; in the test on Aspergillus fumigatus [3], 74 ×10⁻² umol; with Trichoderma viride [4], 71.3 ×10⁻² umol; in test [5] it was 70.3 ×10⁻² µmol; against Curvularia australiensis [6], 70 ×10⁻² umol. Moreover, the MIC in the test on Bacillus cereus turned out to be 6.2 ×10⁻² umol; against Bacillus subtilis, 6 ×10⁻² umol; against Bacillus thuringiensis it was 6.1 ×10⁻² umol; with Staphylococcus aureus, 20.5 ×10⁻² umol; with Escherichia coli, 22.9 ×10⁻² umol; with Pseudomonas aeruginosa it was 24.5 ×10⁻² umol. In the test with Salmonella typhi, this compound displayed an MIC of 27.7 ×10⁻² umol. Besides, the MFC in the test on Aspergillus niger [7] worked out at 177.5 ×10⁻² umol; with Aspergillus flavus [8], 175.9 ×10⁻² umol; in the test on Aspergillus fumigatus [9] it was 150.1 ×10⁻² umol; in the test on Trichoderma viride [10], 142.8 ×10⁻² umol; in [11], 138 ×10⁻² µmol; with Curvularia australiensis [12] it was 129.5 ×10⁻² umol.

Regarding `COc1ccc(/C(C)=N/NC(=O)C2=C(O)c3ccccc3S(=O)(=O)N2C)cc1`, the MIC came out at 87.2 ×10⁻² umol in the test with Aspergillus niger [1]; 86.1 ×10⁻² umol against Aspergillus flavus [2]; 77.6 ×10⁻² umol against Aspergillus fumigatus [3]; 79.2 ×10⁻² umol in the test on Trichoderma viride [4]; 78.9 ×10⁻² µmol in test [5]; 80 ×10⁻² umol against Curvularia australiensis [6]. Besides, the MIC with Bacillus cereus was determined as 7.9 ×10⁻² umol; against Bacillus subtilis, 7.6 ×10⁻² umol; against Bacillus thuringiensis, 7.8 ×10⁻² umol; in the test on Staphylococcus aureus it was 26.3 ×10⁻² umol; in the test with Escherichia coli it was 27.9 ×10⁻² umol; with Pseudomonas aeruginosa it was 29.2 ×10⁻² umol. The same compound gave an MIC against Salmonella typhi of 32.4 ×10⁻² umol. In addition, the MFC in the test on Aspergillus niger [7] came to 180.7 ×10⁻² umol; with Aspergillus flavus [8] it was 170 ×10⁻² umol; with Aspergillus fumigatus [9] it was 149.5 ×10⁻² umol; in the test on Trichoderma viride [10], 158.4 ×10⁻² umol; in test [11], 158 ×10⁻² µmol; in the test on Curvularia australiensis [12], 159.9 ×10⁻² umol.

The values are drawn from ChEMBL document CHEMBL1781892, “Microwave assisted synthesis and structure-activity relationship of 4-hydroxy-N'-[1-phenylethylidene]-2H/2-methyl-1,2-benzothiazine-3-carbohydrazide 1,1-dioxides as anti-microbial agents” (2011).
